According to PMC6598219 (Saudi Pharmaceutical Journal : SPJ, 2019):
Values after ≈ are worked out from the molar mass of the structure shown.

What was measured:
[1] = DPPH free radical scavenging activity
Method in brief: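 Test compound aliquots at 20, 40, 60, 80 and 100 µg/mL were added to 0.004% DPPH solution, and absorbance was read at 520 nm after 30 min. BHA served as reference and methanol as control. Inhibition % = (Ao − At)/Ao × 100, with Ao the control absorbance. Results given as mean ± SD.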

[2] = ABTS radical cation scavenging activity
Method in brief: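 ABTS radical cation formed by mixing aqueous 7 mmol/L ABTS and 2.45 mmol/L potassium persulfate 1:1 and keeping in the dark 6 h at room temperature. The radical was diluted in ethanol and equilibrated at 30 °C. Test compound aliquots at 20, 40, 60, 80 and 100 µg/mL were added, incubated 30 °C for 20 min, and read at 734 nm with BHA as reference. Scavenging % = (Ac − Aa)/Ac × 100. Results given as mean ± SD.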

COc1ccc(O)c(C(C)(C)C)c1 [BHA, butylated hydroxyanisole]
DPPH free radical scavenging property (%) ([1]; at 100 µg/mL): 93.4 ± 1.6% | IC50, DPPH free radical scavenging ([1]; mean of three replicates): 34.50 ± 6.20 µg/mL (≈ 191 µM) | ABTS scavenging property (%) ([2]; at 100 µg/mL concentration): 98.20 ± 4.60% | IC50, ABTS radical scavenging ([2]; mean of three replicates): 28.70 ± 5.20 µg/mL (≈ 159 µM)
